In assay [1] the test system is Candida albicans. Kind of assay: Minimum inhibitory concentration was evaluated in vitro againist P. Candida albicans 10231. In kind it is functional. The method, boiled down: (§1)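 Compounds in water, 50% Me₂SO–water or 100% Me₂SO. Disk-plate prescreen, with those active at 1000 μg/mL then titrated by autodilution. Fungi were grown in proteose peptone no. 3 maltose at 23 °C for 3-5 days. MIC was read as the lowest drug level showing no turbidity.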

Assay [2] relates to Streptococcus pyogenes. The assay can be described thus: Minimum inhibitory concentration was evaluated in vitro againist P. Streptococcus pyogenes C-203. In kind it is functional. The method, boiled down: (§2)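 Compounds dissolved in water, 50% Me₂SO–water or 100% Me₂SO. They were first screened by disk-plate, and those active at 1000 μg/mL went on to the autotitration method using an automatic diluting device. Bacteria were inoculated into tryptose phosphate broth and incubated at 37 °C for 18-20 h. MIC is the lowest drug level giving complete absence of growth (turbidity).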

In assay [3] the test system is Escherichia coli. Kind of assay: Minimum inhibitory concentration was evaluated in vitro againist Escherichia coli Vogel. In kind it is functional. A digest of the protocol:
as §2

The test system of assay [4] is Aspergillus niger. The assay can be described thus: Minimum inhibitory concentration was evaluated in vitro againist P. As. niger 16404. In kind it is functional. The method, boiled down: as §1
For assay [5], the system named is Proteus vulgaris. The assay can be described thus: Minimum inhibitory concentration was evaluated in vitro againist Proteus vulgaris 9920. In kind it is functional. The method, boiled down: as §2
Assay [6] relates to Klebsiella pneumoniae. Kind of assay: Minimum inhibitory concentration was evaluated in vitro againist Klebsiella pneumoniae 39645. In kind it is functional. A digest of the protocol:
as §2

The subject of assay [7] is Staphylococcus aureus. The assay can be described thus: Minimum inhibitory concentration was evaluated in vitro againist Staphylococcus aureus Smith. In kind it is functional. A digest of the protocol:
as §2

The subject of assay [8] is Proteus mirabilis. Kind of assay: Minimum inhibitory concentration was evaluated in vitro againist Proteus mirabilis MGH-1. In kind it is functional. The method, boiled down:
as §2

The subject of assay [9] is Trichophyton benhamiae. The assay can be described thus: Minimum inhibitory concentration was evaluated in vitro againist P. Trichophyton mentagrophytes 9129. In kind it is functional, Arthroderma benhamiae. A digest of the protocol: as §1
Assay [10] relates to Pseudomonas aeruginosa. Kind of assay: Minimum inhibitory concentration was evaluated in vitro againist P. Ps. aeruginosa MGH-2. In kind it is functional. A digest of the protocol:
as §2

Some results are limits rather than exact numbers.

In the case of `CCCCCCCCCCCC(=O)NNC(=O)C[n+]1ccccc1`, the minimal inhibitory concentration (MIC) in [1] stood at 170 µM; in assay [2] it was 42 µM; in assay [3], 340 µM; in [4] it was 170 µM; in [5], 680 µM; in [6], 680 µM. The minimal inhibitory concentration (MIC) in [7] came to 85 µM; in assay [8], 1400 µM; in assay [9], 170 µM; in assay [10] it was 340 µM.
Consider `CCCCCCCCCCCCCCCCCC(=O)NNC(=O)C[n+]1ccccc1`, for which the minimal inhibitory concentration (MIC) in [1] is over 17 µM; in assay [2], 1.1 µM; in assay [3], over 69 µM; in [4], over 34 µM; in assay [5] it was over 69 µM; in [6], over 69 µM. Besides, the minimum inhibitory concentration (MIC) in assay [7] is over 34 µM; in [8], over 69 µM; in assay [9], over 17 µM; in assay [10] it was over 34 µM.
Regarding `CCCCCCCCCCCCCC(=O)NNC(=O)C[n+]1ccccc1`, the MIC was 19.6 µM in [1]; 9.8 µM in assay [2]; over 39 µM in [3]; 39 µM in [4]; over 79 µM in [5]; over 79 µM in assay [6]. For the same molecule, the MIC in assay [7] is 19.6 µM; in [8], over 79 µM; in [9], 39 µM; in assay [10], over 39 µM.
For `CCCCCCCCCC(=O)NNC(=O)C[n+]1ccccc1`, the MIC in assay [1] was 730 µM; in assay [2], 370 µM; in assay [3] it was over 1500 µM; in [4], 1500 µM; in assay [5] it was over 1500 µM; in assay [6] it was over 1500 µM. Further, the MIC in [7] is 366 µM; in assay [8], over 1500 µM; in [9] it was 1500 µM; in assay [10], over 1500 µM.
For `CCCCCCCC(=O)NNC(=O)C[n+]1ccccc1`, the MIC is over 1600 µM in assay [1]; 1600 µM in assay [2]; over 1600 µM in assay [3]; over 1600 µM in assay [4]; over 1600 µM in assay [5]; over 1600 µM in assay [6]. The minimum inhibitory concentration (MIC) in assay [7], in assay [8], in assay [9] and in assay [10] was over 1600 µM in each case.
For `CCCCCCCCCCCCCCCC(=O)NNC(=O)C[n+]1ccccc1`, the minimal inhibitory concentration (MIC) in assay [1] was 18 µM; in assay [2] it was 9.1 µM; in [3] it was over 37 µM; in [4], 37 µM; in assay [5], over 74 µM; in assay [6] it was over 74 µM. Besides, the minimal inhibitory concentration (MIC) is 4.6 µM in assay [7], over 74 µM in assay [8], 37 µM in assay [9] and over 37 µM in assay [10].
With `CCCCCCCC/C=C\CCCCCCCC(=O)NNC(=O)C[n+]1ccccc1`, the MIC is over 17 µM in [1]; 1.1 µM in assay [2]; over 69 µM in assay [3]; over 34 µM in assay [4]; over 69 µM in assay [5]; over 69 µM in assay [6]. For the same molecule, the MIC in assay [7] is over 17 µM; in [8], over 69 µM; in assay [9] it was over 17 µM; in assay [10] it was over 34 µM.
